Converted amounts (≈) assume the structure as drawn.
Tests used:
[1] = tested on: Mycobacterium tuberculosis; assay: Antitubercular activity against Mycobacterium tuberculosis H37Ra after 4 days by microplate alamar blue assay; format: functional; conditions: 96 h
Summary of the method: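 M. tuberculosis H37Ra tested by microplate Alamar Blue assay. MIC was taken as the lowest concentration giving ≥90% growth inhibition.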

Candida albicans = assay: Antifungal activity against Candida albicans; format: functional, organism-based
Summary of the method: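 Colorimetric growth-inhibition assay against Candida albicans; IC50 values reported.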

[2] = Cytotoxicity against human BC cells by SRB assay; format: functional, cell-based
Summary of the method: (§1)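 Colorimetric cytotoxicity assay. IC50 given as mean ± SD (n = 3), curve fits with R2 > 0.9. Ellipticine served as positive control.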

NCI-H187 = assay: Cytotoxicity against human NCI-H187 cells by SRB assay; format: functional, cell-based; summary of the method: as §1
KB = assay: Cytotoxicity against human KB cells by SRB assay; format: functional, cell-based; summary of the method: as §1
Vero = assay: Cytotoxicity against african green monkey Vero cells by SRB assay; format: cell-based, Chlorocebus sabaeus; summary of the method: as §1
Plasmodium falciparum = assay: Antiplasmodial activity after 24 hrs against Plasmodium falciparum K1 by [G-3H]hypoxanthine uptake; format: functional, organism-based; conditions: K1, 24 h
Summary of the method: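 P. falciparum K1 tested by a microculture radioisotope technique, with IC50 as the read-out.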

[3] = Homo sapiens, BC, read-out: IC50
[4] = Homo sapiens, NCI-H187, read-out: IC50
[5] = Homo sapiens, KB, read-out: IC50
[6] = Chlorocebus sabaeus, Vero, read-out: IC50

| SMILES | MIC [1] [µM] | IC50 (Candida albicans) [µM] | IC50 [2, 3] [µM] | IC50 (NCI-H187; [4]) [µM] | IC50 (KB; [5]) [µM] | IC50 (Vero; [6]) [µM] | IC50 (Plasmodium falciparum) [µM] | other results |
| --- | --- | --- | --- | --- | --- | --- | --- | --- |
| NNC(=O)c1ccncc1 [ISONIAZID] | 0.37 (≈ 0.0507 µg/mL) |  |  |  |  |  |  |  |
| C[C@@H]1[C@H](O)[C@@H](C)/C=C/C=C/C=C/C=C/C=C/C=C/C=C/[C@H](O[C@@H]2O[C@H](C)[C@@H](O)[C@H](N)[C@@H]2O)C[C@@H]2O[C@](O)(C[C@@H](O)C[C@@H](O)[C@H](O)CC[C@@H](O)C[C@@H](O)CC(=O)O[C@H]1C)C[C@H](O)[C@H]2C(=O)O [AMPHOTERICIN B] |  | 0.03 |  |  |  |  |  |  |
| Cc1c2ccncc2c(C)c2c1[nH]c1ccccc12 [ELLIPTECINE] |  |  | 1.2 | 4.4 | 1.38 | 1.69 |  |  |
| CCCCCCCCC/C=C/C(=O)N[C@H]1C[C@@]2(O)C(=O)C=C[C@@H](Cl)[C@@H]2O[C@H]1O [ISARIOTIN F] | 60.4 (≈ 25 µg/mL) | 13.9 | 2.4 | 1.6 | 15.8 | 2.9 | 5.1 |  |
| CCCCCCCCC/C=C/C(=O)N[C@H]1C[C@@]2(O)C(=O)[C@@H]([C@H]1O)[C@H](OC)[C@@H]1O[C@@H]12 |  |  |  |  |  |  |  | IC50 ([2]; bc): Not Active; IC50 (NCI-H187; nci-h187): Not Active; IC50 (KB; kb): Not Active; IC50 (Vero; vero): Not Active |
| C[C@H]1[C@@H](O)O[C@@H]2O[C@@]3(C)CC[C@H]4[C@H](C)CC[C@@H]1[C@@]24OO3 [ARTENIMOL] |  |  |  |  |  |  | 0.004 |  |
